The values below come from ChEMBL document CHEMBL1132689, “New tetracyclic analogues of photochemotherapeutic drugs 5-MOP and 8-MOP: synthesis, DNA interaction, and antiproliferative activity” (J Med Chem, 1999).

SMILES strings stand for the structures. Calls of active or inactive are those of the source. The rule behind the calls is not given here.

Assay [1] has as its system HL-60. The assay can be described thus: The compound was tested in vitro for growth inhibition against HL-60(human promyelocytic leukemia) cell line in the dark. The assay is classed as functional, cell-based.
Assay [2] concerns HeLa. Nature of the assay: The compound was tested in vitro for growth inhibition against HeLa(human cervix adenocarcinoma) cell line in the presence of UVA(ultra violet A irradiated). The assay is classed as functional, cell-based. As to conditions: light or radiation study. In a few lines:
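HeLa (F-12 with 10% heat-inactivated FCS) seeded 10^5/well for 24 h; medium changed to phenol red-free DMEM with test agent, 1 h later irradiated with UVA 0.793 J cm-2 at 365 nm; drug medium removed, cells kept 24 h in complete F-12; trypan blue viability; IC50 as 50% cell-number reduction versus control.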

For assay [3], the system named is HeLa. The assay can be described thus: The compound was tested in vitro for growth inhibition against HeLa(human cervix adenocarcinoma) cell line in the dark. The assay is classed as functional, cell-based.
The species entered for assay [4] is Cavia porcellus. The assay can be described thus: The compound was tested for photo antiproliferative activity and ability to induce erythema on guinea pig skin; --- = absent. The assay is classed as functional, organism-based. In a few lines:
(§1)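 Depilated albino guinea pigs (outbred Dunkin-Hartley) given topical ethanol solution on skin, new compounds up to 50 μg cm-2, 5-MOP and 8-MOP at 10 μg cm-2; kept dark 45 min, then treated skin irradiated with 20 kJ m-2 UVA (lamps emitting over 90% at 365 nm); erythema scored after 48 h.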

Assay [5] concerns HL-60. Nature of the assay: The compound was tested in vitro for growth inhibition against HL-60(human promyelocytic leukemia) cell line in the presence of UVA(ultra violet A irradiated). The assay is classed as functional, cell-based. To be noted: HL-60, light or radiation study.
For assay [6], the system named is Cavia porcellus. Nature of the assay: The compound was tested for photo antiproliferative activity and ability to induce erythema on guinea pig skin; +++ = strong (without edema). The assay is classed as functional, organism-based. Put shortly: as §1
For assay [7], the species on record is Cavia porcellus. The assay can be described thus: The compound was tested for photo antiproliferative activity and ability to induce erythema on guinea pig skin; +-- = mild. The assay is classed as functional, organism-based. Put shortly:
as §1

Broadly, the IC50 is the concentration needed to halve the response being measured. Turning to `Cc1cc(=O)oc2c(O)c3oc4ccccc4c3cc12`, the IC50 in the assay on HL-60 [1], in the assay with HeLa [2], in the assay with HeLa [3] and with HL-60 [5] was over 20 µM throughout. In addition, the Formation of erythema result in the assay listed under Cavia porcellus [4] is “inactive”.
Consider `Cc1cc(=O)oc2c(OCCCN(C)C)c3oc4ccccc4c3cc12`, for which the IC50 in the assay with HL-60 [1] was found to be 4.2 µM; in the assay with HeLa [2], 0.08 µM; in the assay with HeLa [3] it was 9.6 µM; with HL-60 [5] it was 0.6 µM. Further, the Formation of erythema entry in the assay filed under Cavia porcellus [4] is “inactive”.
As for `COc1c2ccoc2cc2oc(=O)ccc12` [BERGAPTEN], the IC50 with HL-60 [1] is over 20 µM; in the assay with HeLa [2] it was 16.3 µM; in the assay on HeLa [3], over 20 µM; in the assay on HL-60 [5] it was 3.35 µM. In addition, the Formation of erythema entry in the assay with Cavia porcellus [6] is “Active”.
As to `Cc1cc(=O)oc2c(O)c3oc4c(c3cc12)CCCC4`, the IC50 in the assay on HL-60 [1], with HeLa [2], in the assay with HeLa [3] and in the assay on HL-60 [5] was over 20 µM throughout. The Formation of erythema result in the assay filed under Cavia porcellus [4] was “inactive”.
`Cc1cc(=O)oc2cc3oc4c(c3c(O)c12)CCCC4`: the IC50 in the assay with HL-60 [1] is over 20 µM; in the assay with HeLa [2], over 20 µM; with HeLa [3] it was over 20 µM; in the assay on HL-60 [5], 7.3 µM. For the same molecule, the Formation of erythema entry in the assay listed under Cavia porcellus [4] is “inactive”.
Regarding `Cc1cc(=O)oc2cc3oc4ccccc4c3c(O)c12`, the IC50 with HL-60 [1], with HeLa [2], with HeLa [3] and with HL-60 [5] was over 20 µM in each case. The Formation of erythema result in the assay listed under Cavia porcellus [4] was “inactive”.
In the case of `COc1c2c(C)cc(=O)oc2cc2oc3c(c12)CCCC3`, the IC50 is over 20 µM in the assay on HL-60 [1], 4.6 µM in the assay with HeLa [2], over 20 µM in the assay on HeLa [3] and 4.9 µM with HL-60 [5]. Moreover, the Formation of erythema result in the assay listed under Cavia porcellus [4] is “inactive”.
Consider `COc1c2oc(=O)cc(C)c2cc2c3c(oc12)CCCC3`, for which the IC50 in the assay with HL-60 [1] is over 20 µM; in the assay with HeLa [2], over 20 µM; in the assay with HeLa [3], over 20 µM; in the assay with HL-60 [5], 3.5 µM. The Formation of erythema result in the assay listed under Cavia porcellus [4] is “inactive”.
`COc1c2c(C)cc(=O)oc2cc2oc3ccccc3c12`: the IC50 with HL-60 [1] is over 20 µM; with HeLa [2], over 20 µM; in the assay on HeLa [3], over 20 µM; with HL-60 [5] it was 4.5 µM. The Formation of erythema result in the assay listed under Cavia porcellus [4] was “inactive”.
Turning to `Cc1cc(=O)oc2cc3oc4ccccc4c3c(OCCCN(C)C)c12`, the IC50 in the assay with HL-60 [1] was 9.2 µM; in the assay on HeLa [2], 2.8 µM; with HeLa [3], over 20 µM; with HL-60 [5], 0.73 µM. Further, the Formation of erythema entry in the assay listed under Cavia porcellus [4] is “inactive”.
With `Cc1cc(=O)oc2c(OCCCN(C)C)c3oc4c(c3cc12)CCCC4`, the IC50 was 12.4 µM in the assay with HL-60 [1], 1.2 µM in the assay on HeLa [2], over 20 µM with HeLa [3] and 0.6 µM in the assay with HL-60 [5]. The Formation of erythema entry with Cavia porcellus [6] is recorded as “strong (without edema)”.
With `COc1c2oc(=O)cc(C)c2cc2c1oc1ccccc12`, the IC50 is over 20 µM in the assay with HL-60 [1], over 20 µM in the assay on HeLa [2], over 20 µM with HeLa [3] and 6.4 µM with HL-60 [5]. In the assay listed under Cavia porcellus [4], the Formation of erythema entry is “inactive”.
As to `Cc1cc(=O)oc2cc3oc4c(c3c(OCCCN(C)C)c12)CCCC4`, the IC50 was 13.8 µM in the assay on HL-60 [1], 3.7 µM in the assay on HeLa [2], over 20 µM with HeLa [3] and 3.4 µM with HL-60 [5]. For the same molecule, the Formation of erythema entry in the assay listed under Cavia porcellus [7] was “+--”.
For the molecule `COc1c2occc2cc2ccc(=O)oc12` [METHOXSALEN], the half-maximal inhibitory concentration (IC50) in the assay on HL-60 [1] is over 20 µM; in the assay on HeLa [2], 10 µM; in the assay on HeLa [3] it was over 20 µM; with HL-60 [5], 5.4 µM. Besides, in the assay on Cavia porcellus [6], the Formation of erythema entry is “Active”.
